# PMI act satM6P = PMI (human) activation, high substrate; activation factor at 20 µM; coupled PMI enzyme assay, resazurin fluorescence, 20 min; active compounds read high; 1 = untreated enzyme, 0 = substrate-free blank; 190,000 compounds, 0.34% hits; P34949;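 active means activation factor of 2 or more at 20 µM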
#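 Test system: human phosphomannose isomerase with PGI, G6PDH, diaphorase coupling enzymes; amount: 15 ng/mL PMI; incubation: enzyme reaction with compound 20 min at room temperature; technique: resorufin fluorescence (Ex 544/Em 590 nm) from resazurin via diaphorase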
# Lmaj promast = inhibitors of Leishmania major promastigote growth; Leishmania major promastigotes, resazurin fluorescence viability; inhibition, % at 10 µM; 200,000 compounds, 9% hits; in the data active means inhibition above about 50%;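 further: promastigotes grown with compound for 44 hours at 28 °C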
# Rad51 HR inh = blocks human Rad51 in homologous recombination | hRad51 DNA strand exchange, fluorescence dequenching | inhibition, % at 10 µM | 200,000 compounds, 0.085% hits;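 active means inhibition above 40% at the single screening dose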;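 further: 0% = DMSO control wells and 100% = blanks with heterologous ssDNA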
# Target sequence (Q06609 whole entry, looked up): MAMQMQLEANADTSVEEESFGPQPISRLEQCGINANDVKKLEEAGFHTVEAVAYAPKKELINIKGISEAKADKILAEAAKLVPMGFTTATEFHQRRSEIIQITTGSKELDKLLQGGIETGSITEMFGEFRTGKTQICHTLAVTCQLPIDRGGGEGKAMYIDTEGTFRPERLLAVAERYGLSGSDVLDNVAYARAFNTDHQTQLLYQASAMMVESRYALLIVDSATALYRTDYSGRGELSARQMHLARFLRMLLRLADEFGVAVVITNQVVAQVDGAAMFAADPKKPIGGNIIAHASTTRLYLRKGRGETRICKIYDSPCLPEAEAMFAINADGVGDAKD
#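 Test system: preformed human Rad51 ssDNA filaments; also added: Donor/quencher-labelled 47-bp dsDNA substrate; doses: 10 µM final, single point; times: 37 °C 15-min filament assembly, 30-min compound preincubation, 15-min exchange; detection: FRET fluorescence dequenching, excitation 485 nm, emission 520 nm; read-out basis: Fluorescence-based percent inhibition, control- and blank-normalised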
# PMI act = increases human mannose-6-phosphate isomerase activity; P34949; purified human PMI, coupled resazurin fluorescence, 20 min; active compounds read high; 1 = vehicle control, 0 substrate-free wells; activation factor at 20 µM; 190,000 compounds, 0.005% hits;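 active means activation factor of 2 or more at 20 µM, relative to plate controls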
# WT yeast gro inh = growth inhibition of WT yeast, mitochondrial fusion screen; mitochondrial fusion phenotypic screen, WT strain; inhibition, % at 10 µM; 190,000 compounds, 2.1% hits; AID 1362; in the data active means inhibition above about 58%; tested in S. cerevisiae
# Calpain2 inh = calpain II (pig) inhibition; purified calpain II, fluorogenic peptide substrate, 30 min; inhibition, % at 16 µM; 220,000 compounds, 0.37% hits;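 active means inhibition above about 50%, limit read from the data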
# Active calls of the source: *; i = inactive; x = no result given. Hits are enriched below; roughly 9.8% of the tested compounds scored in any of these assays.
SMILES,PMI act satM6P,Lmaj promast,Rad51 HR inh,PMI act,WT yeast gro inh,Calpain2 inh
CN1CCCC(n2nc(Cc3ccc(Cl)cc3)c3ccccc3c2=O)CC1 (stereo not drawn),x,x,1,x,x,x
Cc1cc(C)c(NC(=O)CN2CCN(C)CC2)c(C)c1,0.9,-10,-3,0.9,2,-6
Cc1ccc(-c2ccc(=O)n(CC(=O)NCCN(C)C)n2)cc1,0.9,15,1,0.9,0,-20
CNC(=O)NC(=O)C(C)OC(=O)c1cc2c(s1)CCCCC2 (stereo not drawn),0.8,-5,-3,0.9,-4,0
O=C(NCC1(N2CCOCC2)CCCCC1)c1ccc(Cl)c(S(=O)(=O)NCc2ccco2)c1,1,93*,-2,1,8,-73
O=C(COC(=O)c1cccc(S(=O)(=O)N2CCc3ccccc32)c1)Nc1ncc(C(F)(F)F)cc1Cl,0.9,-7,-1,0.9,-3,-39
Cc1cc(C)c2c(=O)[nH]c(SCC(=O)c3ccc(C)c(C)c3)nc2n1,1.3,-7,-5,1.1,9,-4
CC(=O)c1cccc(CN2CCN(Cc3ccc(F)cc3)C(CCO)C2)c1 (stereo not drawn),1,87*,4,1,-9,-11
O=c1c2ccccc2nc(SCc2nnc(-c3ccccc3Br)o2)n1-c1ccccc1,1,23,7,1,1,-35
COc1ccc(NC(=O)CCN2C(=O)C3C4CCC(C4)C3C2=O)cc1 (stereo not drawn),1.1,57*,-12,1.2,3,16
CC1(C)C2CCC1(C)C(OCC[N+](C)(C)CC(=O)OC1CCCCC1)C2 (stereo not drawn),0.9,100*,4,0.9,26,15
COc1cc(/C=N/Nc2ccc(Cl)cc2)ccc1OC(=O)c1cccs1,2.3*,-2,8,1.3,54,-4
COc1ccccc1CNc1cc(CSc2ccc(Cl)cc2)nc(C)n1,0.9,57*,-4,0.9,46,13
COc1cc(OC)cc(-c2nnc(Sc3ccc(C=O)cc3[N+](=O)[O-])o2)c1,1,52*,5,0.9,-9,-38
Cn1c(=O)c(NCCO)c2c3c(cccc31)C(=O)c1ccccc1-2,0.9,6,i,0.8,-8,-22
CC(C)N(C(=O)CSc1nnc(-c2cc3ccccc3cc2O)n1Cc1ccco1)C(C)C,0.8,54*,-2,0.8,8,-51
O=c1[nH]c(NCCO)nc2c1C1(CCCCC1)Cc1ccccc1-2,0.9,8,-10,0.8,x,-484
c1ccc(CCn2nnnc2C(c2cccs2)N2CCN(Cc3ccc4c(c3)OCO4)CC2)cc1 (stereo not drawn),1,80*,2,0.9,2,17
Cc1nc2ccccc2c(=O)n1/N=C/c1cn(-c2ccccc2)nc1-c1cccs1,0.9,56*,-1,1.1,25,-5
CC(/C=N/NC(=O)c1cc(-c2ccc(Cl)cc2)nc2ccccc12)=C\c1ccco1,0.9,62*,-1,0.8,23,-340
CN(C)CC(=O)c1ccc(-c2ccccc2)cc1,1.6,86*,-6,1.5,-7,-31
O=C(NCc1ccccc1)NC1(C(=O)Nc2ccc3c(c2)OCCO3)CCCCC1,1,-4,0,1,-6,-3
CNC(=S)NNC(=O)c1sccc1OCc1ccc(Cl)cc1Cl,1,-11,-2,1,12,3
CN1C(c2ccc(F)cc2)=CS/C1=C(/C#N)c1nnc(N2CCOCC2)n1-c1ccccc1,1.1,56*,3,1.1,2,-8
CC1CCCN(C(=S)Nc2ccc3nc4n(c(=O)c3c2)CCCCC4)C1 (stereo not drawn),1,1,-4,0.9,-20,43
SMILES,PMI act satM6P,Lmaj promast,Rad51 HR inh,PMI act,WT yeast gro inh,Calpain2 inh
CC(=O)Nc1ccc2nc(CN3CCN(Cc4ccc(F)cc4)C(CCO)C3)ccc2c1 (stereo not drawn),0.8,-4,-8,0.9,11,-37
C=CCNc1nc(Nc2ccc(-c3nc4ccccc4o3)cc2)nc(N2CCOCC2)n1,1,98*,1,1,-16,-151
Fc1ccc(Nc2nc(N/N=C/c3ccco3)nc(N3CCCCC3)n2)cc1,1.1,83*,-2,1.2,82*,-58
O=C(CN1CCCc2ccccc21)N/N=C/c1ccc(F)cc1F,x,x,-3,x,x,-1
Fc1ccc(C2C3=C(Nc4ncnn42)c2ccccc2OC3c2ccncc2)cc1 (stereo not drawn),0.9,18,0,0.8,-8,-61
CCOc1cccc(OCCOCCNC(C)(C)C)c1,1.1,28,x,1.1,8,-9
CCO[C@H]1OC(C(=O)Nc2ccccc2)=C[C@@H](c2ccc(Br)cc2)[C@@H]1CCCO,0.9,46,2,0.8,65*,13
COc1ccc(/C=C/C(=O)NCCSCc2ccco2)cc1,0.9,-9,x,1,-7,-16
OCC(O)C1OC(Nc2ccc(Cl)cc2)C(O)C1O (stereo not drawn),x,x,-2,x,x,-5
Cc1ccc(C)c(Sc2ccc(NC(=O)CCl)cc2)c1,0.9,100*,3,0.8,69*,-36
O=C(Nc1ccccc1)NC1(C(=O)NCc2ccc3c(c2)OCO3)CCCCC1,0.8,58*,1,0.7,4,18
CC(C)(C)c1ccc(CN2C3=NCCCN3c3ccccc32)cc1,1.1,100*,-3,1.1,20,-42
CC(C)c1nc(N2CCOCC2)c(C#N)c2c1CCCC2,0.9,3,-1,0.9,74*,-265
CC(=O)c1cccc(CN2CCN(CCc3ccccc3)C(CCO)C2)c1 (stereo not drawn),1,68*,x,1,5,10
CNc1nnc(Sc2ncccc2[N+](=O)[O-])s1,x,x,11,x,x,-9
c1ccc(N2CCN(c3nc(-c4ccccn4)nc4ccccc34)CC2)cc1,0.9,100*,0,0.9,75,2
Cc1ccc(C)c(NC(=O)c2ccccc2NS(=O)(=O)c2cc([N+](=O)[O-])ccc2C)c1,1.1,63*,8,1.1,80*,29
Cc1ccc(CNC(=O)CCCCCNc2nc(=S)[nH]c3ccccc23)cc1,1,0,x,1.2,-7,61*
c1ccc2nc3c(cc2c1)CCCCC3,x,x,-11,x,x,42
COC(=O)c1c(C)[nH]c(-c2csc(N)n2)c1C,1.5,2,-26,1.4,-1,-43
Cc1nc2ccccc2n1CC(=O)OCC(=O)NC1CC1,1,9,-11,1.1,8,9
COc1ccc(CN2C(=O)/C(=C/c3ccncc3)SC2=S)cc1,1,68*,-7,1,0,-13
O=c1c2ccccc2nc(/C=C/c2ccc([N+](=O)[O-])cc2)n1CCCO,1,60*,2,0.9,-8,2
Cc1cc(C)nc(NS(=O)(=O)c2ccc(NC(=O)c3ccc4c(c3)OCCO4)cc2)n1,0.9,4,29,0.9,-1,1
CCOc1ccc(NC(=O)CN(C)Cc2cc(=O)n3c(-c4ccccc4)csc3n2)cc1OCC,0.8,9,-4,1,-11,-83
COc1ccc(C(=O)CSc2n[nH]c(-c3ccncc3)n2)cc1[N+](=O)[O-],1.1,56*,-1,1,-7,-8
